Source: PubChem BioAssay
DENV2 CPE: DENV2-induced cell death inhibition. DENV2-infected cells, cytopathic effect rescue, plate reader. CPE inhibition, % at 9.99 µM. 350,000 compounds, 1.7% hits; in the data active means CPE inhibition above about 20%, passing the limit was not always enough; tested in BHK-21 cells;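 further: 0% = median of neutral control wells and 100% = median of positive control wells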
E-sel inducer: E-selectin induction on HUVECs | HUVEC E-selectin immunofluorescence imaging; normalized: neutral wells 0, TNF-alpha wells 100 | P16581 | AID 686992 | 260,000 compounds, 0.37% hits | activation, % at 7.58 µM;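 active means mean E-selectin-positive cell signal at least 10% of the positive control, reached in at least 60% of replicates, without over 20% cell loss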
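Read-out basis: % PE-positive cells; Test system: HUVEC primary endothelial cells; Technique: immunofluorescence imaging; Dosing: single-point compound dose.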
XiGFP reactiv: reactivates the inactive X chromosome in mouse fibroblasts | 360,000 compounds, 0.055% hits | AID 743238 | XiGFP mouse fibroblasts, % GFP-positive cells imaging, 3 d; cells co-treated with 5-aza-dC sensitizer; scaled so ellipticine positive control = 100% | activation, % at 7.58 µM;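 active means mean normalized replicate activation at least 10% and every replicate at or above 10%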;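 further: 0% = median of on-plate neutral control wells and 100% = ellipticine 6 µM median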
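System: 68-5-11 XiGFP fibroblast line; Timing: 3 days compound exposure; Compound dosing: one concentration, pinned; Benchmarks: positive control ellipticine, 6 µM final; Buffer or medium: DMEM containing 5-aza-dC.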
C2C12 statin: suppression of simvastatin myotoxicity; C2C12 myotubes + simvastatin, ATP luminescence, 48 h; scaled: DMSO 0, geranylgeraniol control 100; rescue of ATP level, % at 7.49 µM; 330,000 compounds, 0.78% hits;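 active means mean ATP rescue above about 67%, or every replicate alone reaching that limit, limit read from the data, passing the limit was not always enough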;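 further: myotubes were challenged with 10 µM simvastatin during compound exposure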
PglD DTNB: blocks C. jejuni PglD acetyltransferase activity; AID 602405; inhibition, % at 12.5 µM; 360,000 compounds, 0.098% hits; purified PglD enzyme, DTNB colorimetric CoA detection; in the data active means inhibition above about 16%, passing the limit was not always enough
FGF22 binding-1: binders of recombinant human FGF22 by thermal shift; SYPRO orange fluorescence; percent of sucrose octasulfate shift, DMSO zero; activity (Tm shift, normalised), % at 9.99 µM; 340,000 compounds, 1.5% hits;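 active means mean Tm shift, scaled 0 neutral to 100 positive control, at about 1.3% or above, every replicate too, limit read from the data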
Target sequence (Q9HCT0 whole entry, looked up): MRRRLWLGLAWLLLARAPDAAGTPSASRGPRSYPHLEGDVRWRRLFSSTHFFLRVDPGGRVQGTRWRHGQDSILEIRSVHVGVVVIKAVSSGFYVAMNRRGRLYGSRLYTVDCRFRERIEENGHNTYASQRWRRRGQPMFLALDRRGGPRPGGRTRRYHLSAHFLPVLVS
PglD confirm: PglD (C. jejuni) inhibition confirmation. shares compounds with PglD DTNB. Purified C. jejuni PglD, DTNB absorbance 412 nm. inhibition, % at 20 µM. 320 tested, under 10 active. AID 743156;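 active means mean inhibition across replicates of at least 20% with every single replicate also at 20% or more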;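 further: initial rate of CoA release by acetyl transfer from AcCoA to the UDP-4-amino sugar; 0% = median of neutral control wells and 100% = median of positive control wells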
FGF22 binding-2: FGF22 (human) binding in thermal shift. shares compounds with FGF22 binding-1. AID 720646. thermal shift activity, °C (ΔTm) at 38 µM. 1,000 compounds, 2% hits. recombinant FGF22 thermal shift, SYPRO orange fluorescence;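 active means fitted rise in melting shift crosses a set limit at or below the top valid dose tested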
TSA no protein: counter-screen for FGF22 binders: compound-only thermal shift, no protein; shares compounds with FGF22 binding-1; compound-only SYPRO orange thermal shift counter-screen; AC50, µM (doses to about 38 µM); 1,000 compounds, 2% hits;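 active means rising signal whose fitted curve reaches the 0.54 level within the top valid dose, showing a melting point, actives reach about 13 µM in these data; inactive means the rest, including activity in the opposite direction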; further: value is where the raw curve crosses a fixed level and not half-maximal
* = called active by the depositor; i = inactive; ? = inconclusive; / = no result given. Most compounds without a hit are left out; they make up all but 3.3% or so of the library.

SMILES | DENV2 CPE | E-sel inducer | XiGFP reactiv | C2C12 statin | PglD DTNB | FGF22 binding-1 | others
CCCNC(=O)N1[C@@H]2c3ccc(-c4ccccc4OC)c(=O)n3C[C@H]1[C@H](CO)[C@H]2C(=O)O | 2 | 0 | 0 | -23 | -2 | 0
CCOC(=O)C(c1c(O)c2ccccc2oc1=O)c1c(O)c2ccccc2oc1=O | -1 | 0 | 0 | 8 | -1 | 1.8* | FGF22 binding-2=0.003;TSA no protein=i
CC(C)c1ccc(-n2c(O)c(/C=N/NC(=O)c3ccccc3O)c(=O)[nH]c2=S)cc1 | 16 | 0 | 0 | -3 | -4 | 1.4* | FGF22 binding-2=0.37;TSA no protein=i
C=CCn1c(O)c(C=NC2CCN(Cc3ccccc3)CC2)c(=O)[nH]c1=O | -5 | / | 0 | -14 | 20* | 0 | PglD confirm=-7
COC(=O)C1=C(c2ccc(OC)c(OC)c2)C[C@@H]2CC[C@H]1N2C(=O)NCCO | ? | 0 | 0 | -5 | 0 | 0
COC(=O)C1=C(c2c(C)noc2C)C[C@@H]2CC[C@H]1N2C(=O)NC1CCCCC1 | 48* | 0 | 0 | 8 | 2 | 0
CC(=O)NC1CC2CCCC(C1)N2 (centres undefined) | / | / | / | -4 | 27* | / | PglD confirm=-4
CN(C)C(=O)[C@H]1[C@H](CO)[C@H]2Cn3c(cccc3=O)[C@@H]1N2CC1CC1 | -4 | 0 | 0 | -5 | 6 | 0
Cn1cc(CCC(=O)N2CCC3(CC2)OCCO3)c2ccccc21 | / | / | / | 112* | 0 | /
N#Cc1cccc(-c2ccc([C@H]3[C@@H](CO)N4CCCCN(C(=O)Cc5ccncc5)C[C@@H]34)cc2)c1 | -10 | 0 | 0 | / | -1 | 0
CC(C)NC(=O)N1C[C@@H]2C(c3ccc(Br)cc3)[C@H](C1)N2C (some centres undefined) | / | / | 0 | / | / | /
CCOC(=O)[C@]12Cc3ccccc3[C@H]1N(CCC(=O)OC)C(=O)c1cc(OC)ccc12 | 30* | 0 | 1 | / | / | 0
CCC(C)C(=O)N[C@@H](c1ccccc1)[C@@H](O)C(=O)O[C@H]1C[C@@]2(O)[C@@H](OC(=O)c3ccccc3)C3[C@](C)(C(=O)[C@H](OC(C)=O)C(=C1C)C2(C)C)[C@@H](O)C[C@H]1OC[C@@]31OC(C)=O (some centres undefined) | -14 | / | / | -12 | -3 | 0
CCCC(C)C1C(C#N)=C(N)Oc2c1c(=O)oc1ccccc21 (centres undefined) | / | / | / | -10 | 24* | / | PglD confirm=-4
O=C(Cc1ccncc1)N1CCCCN2[C@H](CO)[C@H](c3ccc(C#Cc4ccccc4F)cc3)[C@@H]2C1 | -1 | 0 | 0 | -4 | 3 | 0
COc1ccc(C#Cc2ccc3c(c2)O[C@H](CN(C)S(=O)(=O)c2ccccc2F)[C@@H](C)CN([C@@H](C)CO)S3(=O)=O)cc1 | 7 | 0 | -1 | 14 | -1 | 2.1* | FGF22 binding-2=0.016;TSA no protein=2.4µM*
C/C=C/c1ccc([C@@H]2[C@H]3CN(C(=O)Cc4ccncc4)CCCCN3[C@H]2CO)cc1 | 82* | 0 | 0 | -19 | -1 | 1.3* | FGF22 binding-2=0.039;TSA no protein=i
O=C(Cc1cccnc1)N1CCCCN2[C@H](CO)[C@H](c3ccc(C#CC4(O)CCCC4)cc3)[C@H]2C1 | 3 | 0 | 0 | 8 | -2 | 0
COC(=O)[C@@H]1[C@@H](CO)[C@@H]2Cn3c(ccc(C4=CCCC4)c3=O)[C@H]1N2CC1CCCC1 | -7 | 0 | 0 | / | / | /
Cc1nc2ccccc2c(=O)n1-c1nccs1 | 43* | 0 | 0 | / | / | 0
COC(=O)[C@H]1[C@H](CO)[C@H]2Cn3c(ccc(-c4cccc(F)c4)c3=O)[C@@H]1N2C(=O)CC1CC1 | -6 | 0 | 1 | 14 | -2 | 0
